Consider 20 compounds from ChEMBL document CHEMBL1129461 (J Med Chem, 1996).

Experiment [1] deals with T1, Protein kinase C beta type (Homo sapiens, UniProt P05771). Put plainly: Evaluated against recombinant human Protein kinase C beta 1. In short, it runs like this: (§1)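 Recombinant human PKC isozymes expressed in SF9 cells via baculovirus, partly purified (50–90%). 32P transfer from 30 μM [32P]ATP to 200 μg/mL histone IIIS in 20 mM Hepes pH 7.5, 10 mM MgCl2, EGTA, CaCl2, phosphatidylserine, and diacylglycerol at the isozyme-dependent level giving half-maximal activation. 10 min at 30 °C, TCA stop, filter counting. No-lipid background subtracted.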
T1 sequence (P05771 whole entry): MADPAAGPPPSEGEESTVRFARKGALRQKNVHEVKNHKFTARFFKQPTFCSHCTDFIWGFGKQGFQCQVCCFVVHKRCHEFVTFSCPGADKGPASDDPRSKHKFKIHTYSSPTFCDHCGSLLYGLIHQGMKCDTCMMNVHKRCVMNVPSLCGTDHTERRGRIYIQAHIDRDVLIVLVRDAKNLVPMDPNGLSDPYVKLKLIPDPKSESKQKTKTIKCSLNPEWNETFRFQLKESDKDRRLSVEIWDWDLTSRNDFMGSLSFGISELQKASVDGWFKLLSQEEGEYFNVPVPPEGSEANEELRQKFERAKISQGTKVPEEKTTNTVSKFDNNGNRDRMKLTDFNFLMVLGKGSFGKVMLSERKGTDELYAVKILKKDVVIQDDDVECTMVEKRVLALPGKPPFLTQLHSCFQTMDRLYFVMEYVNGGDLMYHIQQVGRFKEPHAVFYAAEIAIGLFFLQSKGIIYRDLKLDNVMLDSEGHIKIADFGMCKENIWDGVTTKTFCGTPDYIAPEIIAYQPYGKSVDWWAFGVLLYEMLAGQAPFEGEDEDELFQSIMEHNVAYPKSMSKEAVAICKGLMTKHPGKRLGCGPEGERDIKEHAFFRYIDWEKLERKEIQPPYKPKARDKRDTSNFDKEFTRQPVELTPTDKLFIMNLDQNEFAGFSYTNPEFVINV

In experiment [2] the target is Protein kinase C gamma type (Homo sapiens, UniProt P05129). The experiment is described as follows: Evaluated against recombinant human Protein kinase C gamma. In short, it runs like this:
as §1

The target of experiment [3] is T2, Protein kinase C epsilon type (Homo sapiens, UniProt Q02156).
T2 sequence (Q02156 whole entry): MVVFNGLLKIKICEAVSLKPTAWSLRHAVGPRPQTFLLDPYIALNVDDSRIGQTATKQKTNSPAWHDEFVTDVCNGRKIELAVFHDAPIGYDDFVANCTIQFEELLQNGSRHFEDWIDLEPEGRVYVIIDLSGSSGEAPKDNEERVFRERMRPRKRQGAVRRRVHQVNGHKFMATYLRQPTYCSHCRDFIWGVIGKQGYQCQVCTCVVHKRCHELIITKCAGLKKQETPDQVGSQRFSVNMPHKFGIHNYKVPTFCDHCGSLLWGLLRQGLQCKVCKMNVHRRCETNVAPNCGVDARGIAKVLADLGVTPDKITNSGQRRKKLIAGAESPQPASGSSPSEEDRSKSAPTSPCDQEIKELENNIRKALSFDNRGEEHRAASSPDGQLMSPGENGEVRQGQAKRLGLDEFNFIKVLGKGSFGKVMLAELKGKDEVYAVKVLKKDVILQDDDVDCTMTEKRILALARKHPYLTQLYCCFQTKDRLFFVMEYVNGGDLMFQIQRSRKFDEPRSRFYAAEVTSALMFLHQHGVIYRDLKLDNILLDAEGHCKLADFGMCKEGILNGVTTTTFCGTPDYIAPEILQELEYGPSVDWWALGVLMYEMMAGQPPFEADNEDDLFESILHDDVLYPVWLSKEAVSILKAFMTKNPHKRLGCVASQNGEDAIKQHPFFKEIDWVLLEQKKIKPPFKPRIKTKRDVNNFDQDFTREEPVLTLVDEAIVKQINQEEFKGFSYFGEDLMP
Put plainly: Evaluated against recombinant human Protein kinase C epsilon. In short, it runs like this: as §1

For experiment [4], the target named is T1, Protein kinase C beta type. Put plainly: Evaluated against recombinant human Protein kinase C beta 2. In short, it runs like this: as §1
The target of experiment [5] is Protein kinase C eta type (Homo sapiens, UniProt P24723). Put plainly: Evaluated against recombinant human Protein kinase C eta. Put shortly: as §1
Chain of Protein kinase C eta type (P24723 whole entry): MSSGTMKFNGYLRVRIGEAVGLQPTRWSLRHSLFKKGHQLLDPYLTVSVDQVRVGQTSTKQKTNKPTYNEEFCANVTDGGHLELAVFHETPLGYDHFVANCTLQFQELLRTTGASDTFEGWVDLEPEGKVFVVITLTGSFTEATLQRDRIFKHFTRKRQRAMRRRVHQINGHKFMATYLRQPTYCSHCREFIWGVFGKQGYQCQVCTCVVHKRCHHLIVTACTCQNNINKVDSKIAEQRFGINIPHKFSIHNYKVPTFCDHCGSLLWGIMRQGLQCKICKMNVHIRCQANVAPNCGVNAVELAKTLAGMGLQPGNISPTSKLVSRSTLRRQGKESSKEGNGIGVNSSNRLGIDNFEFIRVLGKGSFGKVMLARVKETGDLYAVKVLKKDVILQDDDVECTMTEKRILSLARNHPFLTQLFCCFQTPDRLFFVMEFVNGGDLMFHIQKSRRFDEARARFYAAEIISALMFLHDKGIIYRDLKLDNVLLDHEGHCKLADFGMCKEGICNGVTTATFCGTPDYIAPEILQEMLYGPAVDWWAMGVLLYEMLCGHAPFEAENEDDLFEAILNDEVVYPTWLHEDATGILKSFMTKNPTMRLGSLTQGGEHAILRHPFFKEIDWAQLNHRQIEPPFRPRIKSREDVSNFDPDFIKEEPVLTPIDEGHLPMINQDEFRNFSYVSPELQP
Experiment [6] concerns the target Protein kinase C delta type (Homo sapiens, UniProt Q05655). The experiment is described as follows: Evaluated against recombinant human Protein kinase C delta. Put shortly: as §1
The target of experiment [7] is Protein kinase C alpha type (Homo sapiens, UniProt P17252). Put plainly: Evaluated against recombinant human Protein kinase C alpha. In short, it runs like this:
as §1

Experiment [8] can be described thus: Evaluated against bovine heart Protein Kinase A (PKA).

Chain of Protein kinase C delta type (Q05655 whole entry): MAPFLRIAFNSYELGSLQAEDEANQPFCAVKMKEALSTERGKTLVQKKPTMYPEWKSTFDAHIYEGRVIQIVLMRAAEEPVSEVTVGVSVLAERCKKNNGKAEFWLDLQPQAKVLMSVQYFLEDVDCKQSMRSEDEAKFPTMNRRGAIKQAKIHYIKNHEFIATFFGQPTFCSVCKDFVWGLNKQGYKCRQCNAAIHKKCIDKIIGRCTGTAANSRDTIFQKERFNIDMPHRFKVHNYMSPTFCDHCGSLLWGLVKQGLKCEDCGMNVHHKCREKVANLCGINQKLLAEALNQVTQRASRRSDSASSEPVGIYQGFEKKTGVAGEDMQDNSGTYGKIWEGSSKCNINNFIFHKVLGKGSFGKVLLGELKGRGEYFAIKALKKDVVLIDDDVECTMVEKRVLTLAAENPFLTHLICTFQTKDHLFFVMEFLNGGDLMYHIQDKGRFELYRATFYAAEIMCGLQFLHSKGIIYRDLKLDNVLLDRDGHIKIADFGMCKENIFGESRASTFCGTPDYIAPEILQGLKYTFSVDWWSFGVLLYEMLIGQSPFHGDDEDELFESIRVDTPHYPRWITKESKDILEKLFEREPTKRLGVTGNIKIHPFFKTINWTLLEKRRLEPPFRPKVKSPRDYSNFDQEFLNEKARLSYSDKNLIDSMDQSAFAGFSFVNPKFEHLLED

`O=C(OCC(COc1ccc(O)cc1)NS(=O)(=O)c1ccccc1)c1cc(O)c(C(=O)c2c(O)cccc2C(=O)O)c(O)c1` (stereo not given): the IC50 (commonly the concentration needed to halve the response being measured) is 1600 nM in experiment [1]; 1600 nM in experiment [2]; 47000 nM in experiment [3]; 830 nM in experiment [4]; 500 nM in experiment [5]; 220 nM in experiment [6]. Besides, the concentration for half-maximal inhibition (IC50) in experiment [7] was 18000 nM; in experiment [8], greater than 50000 nM.
`O=C(NC(COC(=O)c1cc(O)c(C(=O)c2c(O)cccc2C(=O)O)c(O)c1)Cc1ccc(O)cc1)c1ccccc1` (stereo not given): the IC50 in experiment [3] is greater than 50000 nM; in experiment [4], 2800 nM; in experiment [5], 18000 nM; in experiment [6], 22000 nM; in experiment [7] it was 45000 nM; in experiment [8], greater than 50000 nM.
As to `COC(=O)c1cccc(O)c1C(=O)c1c(O)cc(C(=O)OC2CNCC2Cc2ccc(O)cc2)cc1O` (stereo not given), the IC50 in experiment [1] was determined as 110 nM; in experiment [2], 380 nM; in experiment [4] it was 250 nM; in experiment [5] it was 500 nM; in experiment [6], 100 nM; in experiment [7], 2200 nM.
As for `O=C(NCCOC(=O)c1cc(O)c(C(=O)c2c(O)cccc2C(=O)O)c(O)c1)c1ccc(O)cc1`, the concentration for half-maximal inhibition (IC50) in experiment [1] amounted to 4500 nM; in experiment [2], 6600 nM; in experiment [3], 13000 nM; in experiment [4] it was 7500 nM; in experiment [5], 230 nM; in experiment [6], 410 nM. In addition, the IC50 in experiment [7] came out at 11000 nM; in experiment [8], 8400 nM.
Consider `O=C(OC1CCCC1Oc1ccc(O)cc1)c1cc(O)c(C(=O)c2c(O)cccc2C(=O)O)c(O)c1` (stereo not given), for which the IC50 in experiment [1] turned out to be 20 nM; in experiment [2], 250 nM; in experiment [3] it was 240 nM; in experiment [4], 20 nM; in experiment [5], 10 nM; in experiment [6] it was 20 nM. Also, the IC50 was 220 nM in experiment [7] and greater than 50000 nM in experiment [8].
Consider `O=C(OCCCCc1ccc(O)cc1)c1cc(O)c(C(=O)c2c(O)cccc2C(=O)O)c(O)c1`, for which the IC50 in experiment [1] worked out at 960 nM; in experiment [2], 1400 nM; in experiment [3], 30000 nM; in experiment [4], 370 nM; in experiment [5] it was 250 nM; in experiment [6], 290 nM. The IC50 in experiment [7] is 3300 nM; in experiment [8], greater than 50000 nM.
For the compound `CN(C)C(COC(=O)c1cc(O)c(C(=O)c2c(O)cccc2C(=O)O)c(O)c1)Cc1ccc(O)cc1` (stereo not given), the IC50 in experiment [1] was 880 nM; in experiment [2], 4200 nM; in experiment [3], 30000 nM; in experiment [4], 500 nM; in experiment [5], 1400 nM; in experiment [6], 270 nM. For the same compound, the IC50 is 4000 nM in experiment [7] and greater than 50000 nM in experiment [8].
Consider `O=C(OCCCc1ccc(O)cc1)c1cc(O)c(C(=O)c2c(O)cccc2C(=O)O)c(O)c1`, for which the 50% inhibitory concentration (IC50) is 210 nM in experiment [1]; 830 nM in experiment [2]; 4100 nM in experiment [3]; 270 nM in experiment [4]; less than 50 nM in experiment [5]; 130 nM in experiment [6]. Moreover, the IC50 in experiment [7] was 1900 nM; in experiment [8] it was greater than 50000 nM.
As to `O=C(OCC(Cc1ccc(O)cc1)NS(=O)(=O)c1ccc2ccccc2c1)c1cc(O)c(C(=O)c2c(O)cccc2C(=O)O)c(O)c1` (stereo not given), the IC50 stood at 2800 nM in experiment [1]; 2700 nM in experiment [2]; 39000 nM in experiment [3]; 1800 nM in experiment [4]; 35000 nM in experiment [5]; 2600 nM in experiment [6]. The values for the IC50 in experiment [7] and in experiment [8] were 3200 nM and greater than 50000 nM, respectively.
Consider `O=C(NC(COC(=O)c1cc(O)c(C(=O)c2c(O)cccc2C(=O)O)c(O)c1)Cc1ccc(O)cc1)c1ccc(O)cc1` (stereo not given), for which the IC50 is 3600 nM in experiment [1]; 2900 nM in experiment [2]; greater than 50000 nM in experiment [3]; 3000 nM in experiment [4]; 2300 nM in experiment [5]; 820 nM in experiment [6]. The concentration for half-maximal inhibition (IC50) in experiment [7] is 18000 nM; in experiment [8] it was greater than 50000 nM.
On to `CS(=O)(=O)NC(COC(=O)c1cc(O)c(C(=O)c2c(O)cccc2C(=O)O)c(O)c1)Cc1ccc(O)cc1` (stereo not given), for which the 50% inhibitory concentration (IC50) is 220 nM in experiment [1]; 5000 nM in experiment [2]; greater than 50000 nM in experiment [3]; 430 nM in experiment [4]; 390 nM in experiment [5]; 410 nM in experiment [6]. Further, the figures for the half-maximal inhibitory concentration (IC50) in experiment [7] and in experiment [8] were 23000 nM and greater than 50000 nM, respectively.
`COC(=O)c1cccc(O)c1C(=O)c1c(O)cc(C(=O)OC2CCCC2Cc2ccc(O)cc2)cc1O` (stereo not given): the IC50 in experiment [1] amounted to 100 nM; in experiment [2], 1700 nM; in experiment [3], 4500 nM; in experiment [4] it was 90 nM; in experiment [5] it was 40 nM; in experiment [6], 50 nM. In addition, the 50% inhibitory concentration (IC50) in experiment [7] was 1400 nM; in experiment [8] it was greater than 50000 nM.
With `O=C(OC[C@@H](Cc1ccc(O)cc1)NS(=O)(=O)c1ccccc1)c1cc(O)c(C(=O)c2c(O)cccc2C(=O)O)c(O)c1`, the IC50 in experiment [1] came out at 30 nM; in experiment [2], 470 nM; in experiment [3], 460 nM; in experiment [4] it was 7 nM; in experiment [5], 3 nM; in experiment [6], 3 nM. Moreover, the concentration for half-maximal inhibition (IC50) in experiment [7] was 210 nM; in experiment [8], greater than 50000 nM.
For the compound `O=C(OC[C@H](Cc1ccc(O)cc1)NS(=O)(=O)c1ccccc1)c1cc(O)c(C(=O)c2c(O)cccc2C(=O)O)c(O)c1`, the IC50 came to 230 nM in experiment [1]; 2600 nM in experiment [2]; 2300 nM in experiment [3]; 20 nM in experiment [4]; 20 nM in experiment [5]; 30 nM in experiment [6]. The figures for the half-maximal inhibitory concentration (IC50) in experiment [7] and in experiment [8] were 1900 nM and greater than 50000 nM, respectively.
As for `O=C(NC1CCCC1OC(=O)c1cc(O)c(C(=O)c2c(O)cccc2C(=O)O)c(O)c1)c1ccc(O)cc1` (stereo not given), the IC50 in experiment [1] was 40 nM; in experiment [2] it was 10 nM; in experiment [3], 50 nM; in experiment [4], 50 nM; in experiment [5], 0.6 nM; in experiment [6] it was 0.9 nM. In addition, the 50% inhibitory concentration (IC50) in experiment [7] turned out to be 40 nM.
In the case of `O=C(OC1CNCC1Cc1ccc(O)cc1)c1cc(O)c(C(=O)c2c(O)cccc2C(=O)O)c(O)c1` (stereo not given), the IC50 stood at 10 nM in experiment [1]; 40 nM in experiment [2]; 1800 nM in experiment [3]; 30 nM in experiment [4]; 20 nM in experiment [5]; 5 nM in experiment [6]. In addition, the IC50 in experiment [7] was determined as 260 nM.
Turning to `Cc1ccc(S(=O)(=O)N2CCC[C@@H](OC(=O)c3cc(O)c(C(=O)c4c(O)cccc4C(=O)O)c(O)c3)[C@H](NC(=O)c3ccc(O)cc3)C2)cc1`, the IC50 in experiment [1] amounted to 70 nM; in experiment [2], 3500 nM; in experiment [3], 15000 nM; in experiment [4] it was 20 nM; in experiment [5], 100 nM; in experiment [6] it was 4200 nM. In addition, the results for the IC50 in experiment [7] and in experiment [8] were 6100 nM and greater than 150000 nM, respectively.
With `O=C(OC1CCCC1Cc1ccc(O)cc1)c1cc(O)c(C(=O)c2c(O)cccc2C(=O)O)c(O)c1` (stereo in doubt; 20b), the IC50 in experiment [1] was 20 nM; in experiment [2] it was 130 nM; in experiment [3], 500 nM; in experiment [4], 20 nM; in experiment [5], 10 nM; in experiment [6], 30 nM. In addition, the IC50 in experiment [7] is 160 nM.
For `COC(=O)c1cccc(O)c1C(=O)c1c(O)cc(C(=O)OCCCc2ccc(O)cc2)cc1O`, the 50% inhibitory concentration (IC50) in experiment [1] was found to be 460 nM; in experiment [2], 4100 nM; in experiment [4], 750 nM; in experiment [5], 170 nM; in experiment [6], 300 nM; in experiment [7], 7800 nM.
Regarding `O=C(NC1CNCCCC1OC(=O)c1cc(O)c(C(=O)c2c(O)cccc2C(=O)O)c(O)c1)c1ccc(O)cc1` (racemic), the IC50 turned out to be 30 nM in experiment [1]; 30 nM in experiment [2]; 30 nM in experiment [4]; 20 nM in experiment [5]; 23 nM in experiment [6]; 67 nM in experiment [7]. This compound also showed an IC50 in experiment [8] of 60 nM.
